From ChEMBL document CHEMBL1811844, “Design, synthesis, and biological evaluation of triazolo-pyrimidine derivatives as novel inhibitors of hepatitis B virus surface antigen (HBsAg) secretion” (J Med Chem, 2011)

Tests used:
Mus musculus [1] = experiment: Toxicity in HBV infected transgenic 1.3.32 mouse assessed as change in serum globulin level at 7.9 to 25 mg/kg, po qd for 14 days; format: organism-based; set-up: dose 7.9-25 mg/kg, route oral; conditions: in vivo, 336 h
Procedure, shortened: (§1)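 HBV-transgenic mice (strain 1.3.32), 10 per group, randomised; oral gavage once daily for 14 days at 25 or 7.9 mg/kg in NMP:Solutol HS15/saline vehicle; vehicle-only group. Weighed before the first dose and after 3 days; observed one hour after each dose. Tail-vein blood taken before dosing, at day 7 and at day 14 necropsy, each 3 h post-dose, for serum chemistry.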

Mus musculus [2] = experiment: Toxicity in HBV infected transgenic 1.3.32 mouse assessed as change in serum amylase level at 7.9 to 25 mg/kg, po qd for 14 days; format: organism-based; set-up: dose 7.9-25 mg/kg, route oral; conditions: in vivo, 336 h; procedure, shortened: as §1
Mus musculus [3] = experiment: Toxicity in HBV infected transgenic 1.3.32 mouse assessed as change in serum alkaline phosphatase level at 7.9 to 25 mg/kg, po qd for 14 days; format: organism-based; set-up: dose 7.9-25 mg/kg, route oral; conditions: in vivo, 336 h; procedure, shortened: as §1
Mus musculus [4] = experiment: Toxicity in HBV infected transgenic 1.3.32 mouse assessed as change in blood urea nitrogen level at 7.9 to 25 mg/kg, po qd for 14 days; format: organism-based; set-up: dose 7.9-25 mg/kg, route oral; conditions: in vivo, 336 h; procedure, shortened: as §1
Mus musculus [5] = experiment: Toxicity in HBV infected transgenic 1.3.32 mouse assessed as behavioral changes at 7.9 to 25 mg/kg, po qd for 14 days; format: organism-based; set-up: dose 7.9-25 mg/kg, route oral; conditions: in vivo, 336 h; procedure, shortened: as §1
Mus musculus [6] = experiment: Toxicity in HBV infected transgenic 1.3.32 mouse assessed as mortality at 7.9 to 25 mg/kg, po qd for 14 days; format: organism-based; set-up: dose 7.9-25 mg/kg, route oral; conditions: in vivo, 336 h; procedure, shortened: as §1
Mus musculus [7] = experiment: Acute toxicity in CL57BL/6 mouse assessed as effect on serum phosphorus level at 25 mg/kg, iv administered as single dose after 24 hrs; format: organism-based; set-up: dose 25 mg/kg, route intravenous; conditions: in vivo
Procedure, shortened: (§2)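 Female C57BL/6 mice, four per group, randomized, each given one tail-vein injection of a 2 mg/mL solution in 1:1 NMP:Solutol HS15 diluted with saline; a vehicle-only group served as control. Mice were watched for the first hour and sacrificed at 24 h with necropsy. Serum was collected and run on an automated chemistry and electrolyte analyser.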

Mus musculus [8] = experiment: Acute toxicity in CL57BL/6 mouse assessed as effect on serum K+ level at 25 mg/kg, iv administered as single dose after 24 hrs; format: organism-based; set-up: dose 25 mg/kg, route intravenous; conditions: in vivo; procedure, shortened: as §2
Mus musculus [9] = experiment: Acute toxicity in CL57BL/6 mouse assessed as effect on serum Ca2+ level at 25 mg/kg, iv administered as single dose after 24 hrs; format: organism-based; set-up: dose 25 mg/kg, route intravenous; conditions: in vivo; procedure, shortened: as §2
Mus musculus [10] = experiment: Acute toxicity in CL57BL/6 mouse assessed as effect on serum glucose level at 25 mg/kg, iv administered as single dose after 24 hrs; format: organism-based; set-up: dose 25 mg/kg, route intravenous; conditions: in vivo; procedure, shortened: as §2
Mus musculus [11] = experiment: Acute toxicity in CL57BL/6 mouse assessed as effect on serum blood urea nitrogen level at 25 mg/kg, iv administered as single dose after 24 hrs; format: organism-based; set-up: dose 25 mg/kg, route intravenous; conditions: in vivo; procedure, shortened: as §2
Mus musculus [12] = experiment: Acute toxicity in CL57BL/6 mouse assessed as effect on hemoglobin concentration at 25 mg/kg, iv administered as single dose after 24 hrs; format: organism-based; set-up: dose 25 mg/kg, route intravenous; conditions: in vivo
Procedure, shortened: (§3)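 Female C57BL/6 mice, four per group, randomized, each given one tail-vein injection of a 2 mg/mL solution in 1:1 NMP:Solutol HS15 diluted with saline; a vehicle-only group served as control. Mice were watched closely for the first hour and sacrificed at 24 h with necropsy. Whole blood was taken for complete blood counts on an automated haematology analyser.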

Mus musculus [13] = experiment: Acute toxicity in CL57BL/6 mouse assessed as effect on red cell distribution width at 25 mg/kg, iv administered as single dose after 24 hrs; format: organism-based; set-up: dose 25 mg/kg, route intravenous; conditions: in vivo; procedure, shortened: as §3
Mus musculus [14] = experiment: Acute toxicity in CL57BL/6 mouse assessed as effect on mean platelet volume at 25 mg/kg, iv administered as single dose after 24 hrs; format: organism-based; set-up: dose 25 mg/kg, route intravenous; conditions: in vivo; procedure, shortened: as §3
Mus musculus [15] = experiment: Acute toxicity in CL57BL/6 mouse assessed as effect on mean corpuscular volume at 25 mg/kg, iv administered as single dose after 24 hrs; format: organism-based; set-up: dose 25 mg/kg, route intravenous; conditions: in vivo; procedure, shortened: as §3
Mus musculus [16] = experiment: Acute toxicity in CL57BL/6 mouse assessed as effect on hematocrit at 25 mg/kg, iv administered as single dose after 24 hrs; format: organism-based; set-up: dose 25 mg/kg, route intravenous; conditions: in vivo; procedure, shortened: as §3
Mus musculus [17] = experiment: Acute toxicity in CL57BL/6 mouse assessed as effect on hemoglobin at 25 mg/kg, iv administered as single dose after 24 hrs; format: organism-based; set-up: dose 25 mg/kg, route intravenous; conditions: in vivo; procedure, shortened: as §3
Mus musculus [18] = experiment: Acute toxicity in CL57BL/6 mouse assessed as effect on eosinophils percent at 25 mg/kg, iv administered as single dose after 24 hrs; format: organism-based; set-up: dose 25 mg/kg, route intravenous; conditions: in vivo; procedure, shortened: as §3
Mus musculus [19] = experiment: Acute toxicity in CL57BL/6 mouse assessed as effect on monocytes count at 25 mg/kg, iv administered as single dose after 24 hrs; format: organism-based; set-up: dose 25 mg/kg, route intravenous; conditions: in vivo; procedure, shortened: as §3
Mus musculus [20] = experiment: Acute toxicity in CL57BL/6 mouse assessed as reduction in platelets count at 25 mg/kg, iv administered as single dose after 24 hrs; format: organism-based; set-up: dose 25 mg/kg, route intravenous; conditions: in vivo
Procedure, shortened: (§4)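 Female C57BL/6 mice, four per group, randomised; single tail-vein bolus in NMP:Solutol HS15 (1:1) diluted with saline to 2 mg/mL, injected within 10 min of preparation; vehicle-only group. Close observation for the first hour; sacrifice and necropsy at 24 h. Whole-blood complete blood counts and serum chemistry, including total bilirubin and total protein, were measured.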

Mus musculus [21] = experiment: Acute toxicity in CL57BL/6 mouse assessed as weight loss at 25 mg/kg, iv administered as single dose after 24 hrs; format: organism-based; set-up: dose 25 mg/kg, route intravenous; conditions: in vivo; procedure, shortened: as §4
Mus musculus [22] = experiment: Acute toxicity in CL57BL/6 mouse assessed as mortality at 25 mg/kg, iv administered as single dose after 24 hrs; format: organism-based; set-up: dose 25 mg/kg, route intravenous; conditions: in vivo; procedure, shortened: as §4
Hepatitis B virus [23] = experiment: Antiviral activity against entecavir-resistant Hepatitis B virus harboring polymerase L528M, M552V, T532G and S550I mutant in human HepG2 cells assessed as inhibition of HBsAg secretion by ELISA; format: functional, organism-based
Hepatitis B virus [24] = experiment: Antiviral activity against lamivudine/telbivudine-resistant Hepatitis B virus harboring polymerase L528M and M552V mutant in human HepG2 cells assessed as inhibition of HBsAg secretion by ELISA; format: functional, organism-based
Mus musculus [25] = experiment: Toxicity in HBV infected transgenic 1.3.32 mouse assessed as change in serum Ca2+ level at 7.9 to 25 mg/kg, po qd for 14 days; format: organism-based; set-up: dose 7.9-25 mg/kg, route oral; conditions: in vivo, 336 h; procedure, shortened: as §1
Mus musculus [26] = experiment: Toxicity in HBV infected transgenic 1.3.32 mouse assessed as change in serum K+ level at 7.9 to 25 mg/kg, po qd for 14 days; format: organism-based; set-up: dose 7.9-25 mg/kg, route oral; conditions: in vivo, 336 h; procedure, shortened: as §1
Rattus norvegicus [27] = experiment: Volume of distribution at steady state in fasted Sprague-Dawley rat at 5 mg/kg, iv by LC/MS/MS analysis; format: ADME, organism-based; set-up: dose 5 mg/kg, route intravenous; conditions: in vivo
Procedure, shortened: (§5)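 Male Sprague-Dawley rats, 3 per treatment, carried jugular cannulae and were fasted 12 h with water. Compound was formulated at 2 mg/mL in 1:1 NMP:Solutol HS15 diluted with saline. Dosing was 5 mg/kg iv or 25 mg/kg oral gavage. Blood was drawn predose and at 5, 15, 30 min, 1, 3 and 6 h. Plasma was quantified by LC-MS/MS against an 8-point standard curve.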

Rattus norvegicus [28] = experiment: Cmax in fasted Sprague-Dawley rat plasma at 25 mg/kg, po after 6 hrs by LC/MS/MS analysis; format: ADME, organism-based; set-up: dose 25 mg/kg, route oral; conditions: in vivo
Procedure, shortened: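 Male rats, 3 per treatment, fitted with jugular vein cannulae two days before dosing and fasted 12 h (water allowed). Compound given by gavage at 25 mg/kg, formulated at 2 mg/mL in 1:1 NMP:Solutol HS15 diluted with saline. Blood taken predose and at 5, 15, 30 min, 1, 3 and 6 h. Plasma quantified by LC/MS against an 8-point standard curve; Cmax calculated by standard methods.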

Rattus norvegicus [29] = experiment: Oral bioavailability in fasted Sprague-Dawley rat at 25 mg/kg after 6 hrs by LC/MS/MS analysis; format: ADME, organism-based; conditions: in vivo; procedure, shortened: as §5

Fc1cccc(Cl)c1C1CC(c2ccc(Cl)cc2)Nc2ncnn21 (racemic)
Activity (Mus musculus [1]): Non-toxic
Activity (Mus musculus [2]): Non-toxic
Activity (Mus musculus [3]): Non-toxic
Activity (Mus musculus [4]): Non-toxic
Activity (Mus musculus [5]): Non-toxic
Activity (Mus musculus [6]): Non-toxic
Activity (Mus musculus [7]): Non-toxic
Activity (Mus musculus [8]): Non-toxic
Activity (Mus musculus [9]): Non-toxic
Activity (Mus musculus [10]): Non-toxic
Activity (Mus musculus [11]): Non-toxic
Activity (Mus musculus [12]): Non-toxic
Activity (Mus musculus [13]): Non-toxic
Activity (Mus musculus [14]): Non-toxic
Activity (Mus musculus [15]): Non-toxic
Activity (Mus musculus [16]): Non-toxic
Activity (Mus musculus [17]): Non-toxic
Activity (Mus musculus [18]): Non-toxic
Activity (Mus musculus [19]): Non-toxic
Activity (Mus musculus [20]): Toxic
Activity (Mus musculus [21]): Non-toxic
Activity (Mus musculus [22]): Non-toxic
EC50 (Hepatitis B virus [23]): 8.3 µM
EC50 (Hepatitis B virus [24]): 10.3 µM
Activity (Mus musculus [25]): Non-toxic
Activity (Mus musculus [26]): Non-toxic
Vdss (Rattus norvegicus [27]): 1.6 L/kg
Cmax (Rattus norvegicus [28]): 2437 ng/mL
F (Rattus norvegicus [29]): 31%
